Reference: ChEMBL document CHEMBL1949592, “Synthesis and antiviral activity of 2'-deoxy-2'-fluoro-2'-C-methyl-7-deazapurine nucleosides, their phosphoramidate prodrugs and 5'-triphosphates” (Bioorg Med Chem Lett, 2011)

What was measured:
Huh-7 = assay: Cytotoxicity against human HuH7 cells assessed as reduction of 50% rRNA level after 96 hrs; type: cell-based; details: huh-7, 96 h
Method in brief: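 Huh-7 cells carrying the HCV replicon were exposed to compound for 96 h. Toxicity was read as a fall in cellular rRNA.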

Hepatitis C virus = assay: Antiviral activity against Hepatitis C virus infected in human HuH7 cells assessed as decrease in viral RNA level after 96 hrs by RT-PCR; type: functional, organism-based, Hepacivirus hominis; details: Huh-7, 96 h
Vero = assay: Cytotoxicity against african green monkey Vero cells after 3 days by hemocytometer analysis; type: cell-based; details: Chlorocebus sabaeus, 72 h
CCRF-CEM = assay: Cytotoxicity against human CEM cells after 6 days by trypan blue exclusion method; type: cell-based; details: 144 h
PBMC = assay: Cytotoxicity against human PBMC after 6 days by trypan blue exclusion method; type: cell-based; details: 144 h
[1] = test system: Human immunodeficiency virus 1; assay: Antiviral activity against HIV1 LAV1 infected in PHA-stimulated human PBMC assessed as reduction in RT activity after 6 days by micromethod-based beta scintillation counting; type: functional, organism-based; details: Human immunodeficiency virus 1, LAV1, 144 h

Structure (SMILES)	CC50 (Huh-7) [µM]	EC50 (Hepatitis C virus) [µM]	EC90 (Hepatitis C virus) [µM]	IC50 (Vero) [µM]	IC50 (CCRF-CEM) [µM]	IC50 (PBMC) [µM]	EC50 [1] [µM]	EC90 [1] [µM]
C=Cc1cn([C@@H]2O[C@H](CO)[C@@H](O)[C@@]2(C)F)c2ncnc(N)c12	4.5	1.8	7.6	10.1	3.5	4.8	14.7	44.8
CCOC(=O)[C@H](C)NP(=O)(OC[C@H]1O[C@@H](n2cc(F)c3c(N)ncnc32)[C@](C)(F)[C@@H]1O)Oc1ccccc1 (some centres not stated)	> 10	> 10	> 10	> 100	> 100	> 100	39.4	98.8
COC(=O)/C=C/c1cn([C@@H]2O[C@H](CO)[C@@H](O)[C@@]2(C)F)c2ncnc(N)c12	–	> 10	> 10	> 100	> 100	> 100	> 100	> 100
C[C@@]1(F)[C@H](O)[C@@H](CO)O[C@H]1n1cc(Cl)c2c(N)ncnc21	> 10	< 10	> 10	> 100	> 100	18.5	82.4	–
C#Cc1cn([C@@H]2O[C@H](CO)[C@@H](O)[C@@]2(C)F)c2nc(N)nc(N)c12	–	> 10	–	> 100	> 100	> 100	84.4	> 100
C#Cc1cn([C@H]2O[C@H](CO)[C@@H](O)[C@@]2(C)F)c2ncnc(N)c12	> 10	< 10	> 10	> 100	> 100	> 100	95.2	–
CCc1cn([C@H]2O[C@H](CO)[C@@H](O)[C@@]2(C)F)c2ncnc(N)c12	> 10	> 10	> 10	> 100	> 100	> 100	95.5	–
C[C@@]1(F)[C@H](O)[C@@H](CO)O[C@@H]1n1ccc2c(N)nc(N)nc21	–	> 10	–	> 100	> 100	> 100	> 100	> 100
CCOC(=O)[C@H](C)NP(=O)(OC[C@H]1O[C@@H](n2cc(I)c3c(N)ncnc32)[C@](C)(F)[C@@H]1O)Oc1ccccc1 (some centres not stated)	> 10	> 10	> 10	17.8	13.5	17.4	58.1	> 100
C[C@@]1(F)[C@H](O)[C@@H](CO)O[C@H]1n1cc(F)c2c(N)ncnc21	–	> 10	> 10	> 100	> 100	> 100	> 100	> 100
CNc1ncnc2c1c(F)cn2[C@@H]1O[C@H](CO)[C@@H](O)[C@@]1(C)F	> 10	> 10	> 10	> 100	> 100	> 100	> 100	> 100
C[C@@]1(O)[C@H](O)[C@@H](CO)O[C@H]1n1ccc(N)nc1=O	> 10	2.8	9.6	> 100	54.4	47.4	47.5	100
C#Cc1cn([C@@H]2O[C@H](CO)[C@@H](O)[C@@]2(C)F)c2ncnc(N)c12	–	< 10	–	> 100	> 100	94.1	59.1	> 100
Cc1cn([C@H]2C[C@H](N=[N+]=[N-])[C@@H](CO)O2)c(=O)[nH]c1=O [ZIDOVUDINE]	> 10	> 10	> 10	–	–	> 100	0.0033	0.028
CNc1ncnc2c1c(F)cn2[C@H]1O[C@H](CO)[C@@H](O)[C@@]1(C)F	–	> 10	–	> 100	> 100	> 100	> 100	–
C=Cc1cn([C@H]2O[C@H](CO)[C@@H](O)[C@@]2(C)F)c2ncnc(N)c12	8.3	5.6	18.4	14.6	16	21	35.5	65.2
C[C@@]1(F)[C@H](O)[C@@H](CO)O[C@@H]1n1cc(I)c2c(N)nc(N)nc21	–	> 10	–	> 100	> 100	> 100	> 100	> 100
COc1ncnc2c1ccn2[C@@H]1O[C@H](CO)[C@@H](O)[C@@]1(C)F	–	> 10	> 10	> 100	> 100	> 100	24.8	85.6
C[C@@]1(F)[C@H](O)[C@@H](CO)O[C@@H]1n1cc(Cl)c2c(N)ncnc21	–	< 10	–	> 100	96	> 100	> 100	> 100
C[C@@]1(F)[C@H](O)[C@@H](CO)O[C@@H]1n1cc(Br)c2c(N)ncnc21	> 10	< 10	–	71.1	76	89.1	≥ 100	–
CCOC(=O)[C@H](C)NP(=O)(OC[C@H]1O[C@@H](n2cc(I)c3c(N)nc(N)nc32)[C@](C)(F)[C@@H]1O)Oc1ccccc1 (some centres not stated)	> 10	> 10	> 10	65.1	> 100	67.4	26.7	> 100
C[C@@]1(F)[C@H](O)[C@@H](CO)O[C@@H]1n1ccc2c(N)ncnc21	–	> 10	–	> 100	> 100	> 100	> 100	–
CCc1cn([C@@H]2O[C@H](CO)[C@@H](O)[C@@]2(C)F)c2ncnc(N)c12	–	< 10	–	> 100	> 100	20.7	19	> 100
C[C@@]1(F)[C@H](O)[C@@H](CO)O[C@@H]1n1cc(F)c2c(N)ncnc21	> 10	> 10	–	> 100	8.1	> 100	> 100	–
C[C@@]1(F)[C@H](O)[C@@H](CO)O[C@H]1n1cc(Br)c2c(N)ncnc21	< 10	< 10	> 10	53.1	50.5	74.2	> 100	> 100
COc1ncnc2c1ccn2[C@H]1O[C@H](CO)[C@@H](O)[C@@]1(C)F	> 10	> 10	–	> 100	> 100	> 100	≥ 100	≥ 100
C[C@@]1(F)[C@H](O)[C@@H](CO)O[C@H]1n1ccc2c(N)ncnc21	> 10	> 10	> 10	> 100	> 100	> 100	> 100	> 100
C[C@@]1(F)[C@H](O)[C@@H](CO)O[C@H]1n1cc(I)c2c(N)nc(N)nc21	> 10	> 10	> 10	62.8	85.4	72.9	99.5	–
